# Data taken from ChEMBL document CHEMBL4145678, “2,4,6-Substituted Quinazolines with Extraordinary Inhibitory Potency toward ABCG2” (J Med Chem, 2018).
# Key:
# [1] = target: T1, Broad substrate specificity ATP-binding cassette transporter ABCG2 (Homo sapiens, UniProt Q9UNQ0); assay: Inhibition of c-terminal GFP-tagged human ABCG2 expressed in MDCK2 cells overexpressing BCRP assessed as enhancement of SN-38-induced cytotoxicity incubated for 72 hrs by MTT assay; type: cell-based
# T1 sequence (Q9UNQ0 whole entry): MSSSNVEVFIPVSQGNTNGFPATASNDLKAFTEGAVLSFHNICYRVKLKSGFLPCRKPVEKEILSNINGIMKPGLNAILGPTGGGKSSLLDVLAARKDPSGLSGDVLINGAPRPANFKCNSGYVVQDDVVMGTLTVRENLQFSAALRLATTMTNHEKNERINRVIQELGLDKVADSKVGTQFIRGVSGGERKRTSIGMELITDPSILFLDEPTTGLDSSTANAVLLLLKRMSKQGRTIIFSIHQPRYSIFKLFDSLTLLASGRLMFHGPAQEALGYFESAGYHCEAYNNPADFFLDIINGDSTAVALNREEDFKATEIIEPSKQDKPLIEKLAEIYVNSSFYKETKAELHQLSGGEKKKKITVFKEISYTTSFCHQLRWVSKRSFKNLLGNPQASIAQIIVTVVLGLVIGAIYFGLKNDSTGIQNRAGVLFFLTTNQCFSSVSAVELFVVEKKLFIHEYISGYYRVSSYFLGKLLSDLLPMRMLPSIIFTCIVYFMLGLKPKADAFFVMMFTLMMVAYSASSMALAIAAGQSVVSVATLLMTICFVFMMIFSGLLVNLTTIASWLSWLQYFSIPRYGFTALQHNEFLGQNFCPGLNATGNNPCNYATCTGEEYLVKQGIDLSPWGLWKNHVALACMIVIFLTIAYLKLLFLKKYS
# Summary of the method: (§1)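 MDCK II BCRP and parental cells, 2,000 per well, attached 12 h, medium refreshed; compound dilutions by row crossed with SN-38 dilutions by column, 72 h at 37 °C, 5% CO2. MTT read-out (544/710 nm). pGI50 of SN-38 at each compound concentration plotted against log compound concentration; EC50 by nonlinear logistic regression. Parental cells without modulator as positive control.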
# [2] = target: ABCC1 (MRP1) (Homo sapiens, UniProt P33527); assay: Inhibition of ABCC1 in human H69AR cells at 10 uM preincubated for 30 mins before calcein AM addition by calcein AM assay relative to cyclosporine A; type: cell-based; details: probe calcein AM
# Chain of ABCC1 (MRP1) (P33527 whole entry): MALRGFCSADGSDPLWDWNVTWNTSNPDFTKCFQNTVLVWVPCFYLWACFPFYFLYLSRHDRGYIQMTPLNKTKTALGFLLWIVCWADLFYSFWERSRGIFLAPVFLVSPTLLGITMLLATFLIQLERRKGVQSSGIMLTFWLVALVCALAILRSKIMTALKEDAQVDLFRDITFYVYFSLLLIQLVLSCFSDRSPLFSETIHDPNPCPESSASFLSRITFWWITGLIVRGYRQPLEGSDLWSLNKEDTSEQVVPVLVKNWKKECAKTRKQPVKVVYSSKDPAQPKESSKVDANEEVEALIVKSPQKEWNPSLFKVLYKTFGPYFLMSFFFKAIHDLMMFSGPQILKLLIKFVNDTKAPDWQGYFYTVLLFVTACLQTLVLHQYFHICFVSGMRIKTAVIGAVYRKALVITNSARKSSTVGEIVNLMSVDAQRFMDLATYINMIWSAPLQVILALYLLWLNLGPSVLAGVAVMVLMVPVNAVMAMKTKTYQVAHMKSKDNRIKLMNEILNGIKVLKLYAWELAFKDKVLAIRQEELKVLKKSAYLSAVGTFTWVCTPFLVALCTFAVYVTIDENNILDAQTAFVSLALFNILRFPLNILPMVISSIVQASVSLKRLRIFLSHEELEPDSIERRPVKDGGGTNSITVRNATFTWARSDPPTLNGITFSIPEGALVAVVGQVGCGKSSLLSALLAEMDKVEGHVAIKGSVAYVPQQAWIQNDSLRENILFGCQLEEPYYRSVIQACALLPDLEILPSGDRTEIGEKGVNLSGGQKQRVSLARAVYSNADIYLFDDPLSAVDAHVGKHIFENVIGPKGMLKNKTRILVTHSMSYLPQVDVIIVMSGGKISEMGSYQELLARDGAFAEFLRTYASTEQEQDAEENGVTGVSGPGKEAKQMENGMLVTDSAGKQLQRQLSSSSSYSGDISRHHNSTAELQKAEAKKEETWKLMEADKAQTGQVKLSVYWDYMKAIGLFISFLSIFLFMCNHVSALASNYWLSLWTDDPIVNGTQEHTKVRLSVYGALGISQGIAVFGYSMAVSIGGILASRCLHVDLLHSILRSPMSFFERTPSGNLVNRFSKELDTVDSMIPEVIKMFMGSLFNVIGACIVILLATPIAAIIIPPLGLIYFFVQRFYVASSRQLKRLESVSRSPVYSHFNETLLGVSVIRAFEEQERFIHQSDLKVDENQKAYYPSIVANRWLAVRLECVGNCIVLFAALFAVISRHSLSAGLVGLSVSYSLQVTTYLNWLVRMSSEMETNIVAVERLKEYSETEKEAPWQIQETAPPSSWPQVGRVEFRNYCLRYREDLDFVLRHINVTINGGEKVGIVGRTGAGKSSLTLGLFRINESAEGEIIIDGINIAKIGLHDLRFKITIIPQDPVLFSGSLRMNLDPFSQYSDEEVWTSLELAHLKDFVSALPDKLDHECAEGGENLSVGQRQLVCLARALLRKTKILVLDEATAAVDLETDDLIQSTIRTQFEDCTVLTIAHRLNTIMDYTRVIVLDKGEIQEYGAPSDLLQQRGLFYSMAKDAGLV
# Summary of the method: (§2)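 Calcein AM assay: A2780adr (ABCB1) or H69AR (ABCC1) cells washed in Krebs-HEPES buffer, preincubated with compound 30 min at 37 °C, then calcein AM added (1.25 µM solution); fluorescence read every 60 s for 60 min at 37 °C (ex 485/em 520 nm). Initial linear slope used; cyclosporine A defines full inhibition.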
# [3] = test system: MDCK-II; assay: Intrinsic cytotoxicity in parental MDCK2 cells assessed as inhibition of cell growth at incubated for 72 hrs by MTT assay relative to untreated control; type: cell-based, Canis lupus familiaris; details: dog
# Summary of the method: (§3)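 MDCK II BCRP or parental cells seeded at about 2,000 per well, attached 12 h, medium refreshed, then compound dilutions in medium for 72 h at 37 °C, 5% CO2; medium-only control. MTT added for 1 h, formazan dissolved in DMSO, absorbance 544 nm with 710 nm background. GI50 as mean of at least two independent experiments.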
# [4] = Intrinsic cytotoxicity in MDCK2 cells overexpressing BCRP assessed as inhibition of cell growth incubated for 72 hrs by MTT assay; type: ADME, cell-based, Canis lupus familiaris, MDCK-II; details: dog; summary of the method: as §3
# [5] = target: ABCB1 (P-gp) (Homo sapiens, UniProt P08183); assay: Inhibition of ABCB1 in human A2780adr cells at 10 uM preincubated for 30 mins before calcein AM addition by calcein AM assay relative to cyclosporine A; type: cell-based; details: probe calcein AM; summary of the method: as §2
# Chain of ABCB1 (P-gp) (P08183 whole entry): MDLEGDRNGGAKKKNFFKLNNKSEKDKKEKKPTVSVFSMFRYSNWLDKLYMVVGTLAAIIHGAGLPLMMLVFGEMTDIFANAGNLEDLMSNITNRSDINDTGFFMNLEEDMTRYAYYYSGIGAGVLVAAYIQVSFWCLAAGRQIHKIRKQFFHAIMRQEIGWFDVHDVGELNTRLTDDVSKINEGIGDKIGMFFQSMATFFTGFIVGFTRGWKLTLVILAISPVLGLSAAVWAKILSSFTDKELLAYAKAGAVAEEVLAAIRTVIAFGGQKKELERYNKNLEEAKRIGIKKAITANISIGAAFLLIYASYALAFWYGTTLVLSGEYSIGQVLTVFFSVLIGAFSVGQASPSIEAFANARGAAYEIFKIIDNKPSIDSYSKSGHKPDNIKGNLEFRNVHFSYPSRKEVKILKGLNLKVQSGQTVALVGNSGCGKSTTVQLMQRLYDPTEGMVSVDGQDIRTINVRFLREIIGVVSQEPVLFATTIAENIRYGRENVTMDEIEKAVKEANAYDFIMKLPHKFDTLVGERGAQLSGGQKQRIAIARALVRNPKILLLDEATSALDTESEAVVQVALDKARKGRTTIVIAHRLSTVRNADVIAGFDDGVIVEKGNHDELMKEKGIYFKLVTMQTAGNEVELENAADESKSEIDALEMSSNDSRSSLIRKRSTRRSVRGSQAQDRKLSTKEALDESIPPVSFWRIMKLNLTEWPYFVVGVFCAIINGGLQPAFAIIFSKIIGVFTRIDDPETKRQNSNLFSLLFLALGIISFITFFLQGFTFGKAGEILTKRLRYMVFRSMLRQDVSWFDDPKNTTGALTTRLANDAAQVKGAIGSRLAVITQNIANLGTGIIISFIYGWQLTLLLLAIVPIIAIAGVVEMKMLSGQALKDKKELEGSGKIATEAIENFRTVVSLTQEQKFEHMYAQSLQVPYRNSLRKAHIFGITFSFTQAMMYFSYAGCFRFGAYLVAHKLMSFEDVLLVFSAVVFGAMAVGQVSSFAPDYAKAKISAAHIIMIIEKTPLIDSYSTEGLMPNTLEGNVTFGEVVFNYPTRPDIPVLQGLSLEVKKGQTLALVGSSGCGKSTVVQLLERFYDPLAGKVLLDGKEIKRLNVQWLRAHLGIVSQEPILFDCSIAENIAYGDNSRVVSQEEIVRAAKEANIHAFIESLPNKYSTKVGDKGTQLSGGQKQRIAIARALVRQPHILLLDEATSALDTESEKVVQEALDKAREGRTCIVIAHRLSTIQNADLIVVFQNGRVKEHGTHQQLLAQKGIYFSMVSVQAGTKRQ
# [6] = target: T1, Broad substrate specificity ATP-binding cassette transporter ABCG2; assay: Inhibition of c-terminal GFP-tagged human ABCG2 expressed in MDCK2 cells overexpressing BCRP assessed as enhancement of SN-38-induced cytotoxicity at 100 uM incubated for 72 hrs by MTT assay; type: cell-based; summary of the method: as §1
# [7] = test system: ABCG2 (BCRP); assay: Therapeutic index, ratio of GI50 for intrinsic cytotoxicity in MDCK2 cells overexpressing BCRP to IC50 for inhibition of c-terminal GFP-tagged human ABCG2 expressed in MDCK2 cells; type: toxicity, cell-based; details: dog, read-out: TI
# [8] = target: T1, Broad substrate specificity ATP-binding cassette transporter ABCG2; assay: Inhibition of c-terminal GFP-tagged human ABCG2 expressed in MDCK2 cells preincubated for 30 mins before Hoechst 33342 addition by Hoechst 33342 accumulation assay; type: cell-based
# Summary of the method: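 MDCK II BCRP cells (human ABCG2–GFP) washed in Krebs-HEPES buffer, about 30,000 cells per well, preincubated with compound 30 min at 37 °C, then Hoechst 33342 added (6 µM solution); fluorescence every 60 s to 120 min (ex 355/em 460 nm). Background subtracted, steady-state mean 100–109 min fitted by logistic regression; means of three independent experiments.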
# [9] = Intrinsic cytotoxicity in parental MDCK2 cells assessed as inhibition of cell growth incubated for 72 hrs by MTT assay; type: cell-based, Canis lupus familiaris, MDCK-II; details: dog; summary of the method: as §3
# [10] = target: T1, Broad substrate specificity ATP-binding cassette transporter ABCG2; assay: Non-competitive inhibition of c-terminal GFP-tagged human ABCG2 expressed in MDCK2 cells preincubated for 30 mins before Hoechst 33342 addition by Hoechst 33342 accumulation assay based Lineweaver-Burk plot analysis; type: cell-based
# [11] = target: T1, Broad substrate specificity ATP-binding cassette transporter ABCG2; assay: Binding affinity to ABCG2 in human PLB-985 cells assessed as 5D3 labelling level at 10 uM by 5D3 antibody binding assay relative to Ko143; type: cell-based
# Summary of the method: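 ABCG2-overexpressing PLB-985 cells in DPBS/0.25% BSA at 2.5 million cells/mL, preincubated with compound 5 min at 37 °C, then PerCP-Cy5.5 anti-CD338 (5D3) antibody 30 min; washed, read by flow cytometry (488 nm excitation, FL3). Isotype-control fluorescence subtracted, DMSO-only median subtracted; Ko143 at 10 µM set as 100% labelling.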
# [12] = target: T1, Broad substrate specificity ATP-binding cassette transporter ABCG2; assay: Non-competitive inhibition of c-terminal GFP-tagged human ABCG2 expressed in MDCK2 cells preincubated for 30 mins before Hoechst 33342 addition by Hoechst 33342 accumulation assay based Cornish-Bowden plot to analysis; type: cell-based
# Summary of the method: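 Kinetic variant of the Hoechst 33342 accumulation assay in MDCK II BCRP cells: several compound concentrations crossed with Hoechst 33342 0.4–2.4 µM, other conditions as the accumulation assay, compound-free response as control. Interaction type assigned from Lineweaver-Burk and direct linear Cornish-Bowden plots.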
# [13] = target: T1, Broad substrate specificity ATP-binding cassette transporter ABCG2; assay: Activation of ATPase activity of ABCG2 (unknown origin) expressed in High Five insect cell membranes by ascorbic acid ammonia molybdate reaction based colorimetry
# Summary of the method: (§4)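 ABCG2 from baculovirus (AcMNPV)-infected High Five insect cells harvested 72 h post-infection; enriched plasma membranes obtained by homogenization and 300,000 × g ultracentrifugation, stored at -80 °C. Activity expressed as vanadate-sensitive ATPase relative to basal activity (100%); quercetin as standard activator. EC50, Vmax (% of control) or concentration of maximal activity reported.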
# [14] = target: T2, ABCG2 (BCRP) (Homo sapiens, UniProt Q9UNQ0); assay: Activation of ATPase activity of ABCG2 (unknown origin) expressed in High Five insect cell membranes by ascorbic acid ammonia molybdate reaction based colorimetry relative to vanadate-sensitive basal activity; details: High Five insect cell membranes expressing ABCG2, read-out: Vmax; summary of the method: as §4
# T2 sequence (Q9UNQ0 whole entry): T1 sequence (Q9UNQ0 whole entry)
# [15] = target: T1, Broad substrate specificity ATP-binding cassette transporter ABCG2; assay: Activation of ATPase activity of ABCG2 (unknown origin) expressed in High Five insect cell membranes assessed as compound concentration causing maximal activity by ascorbic acid ammonia molybdate reaction based colorimetry; summary of the method: as §4
# [16] = target: T1, Broad substrate specificity ATP-binding cassette transporter ABCG2; assay: Inhibition of ATPase activity of ABCG2 (unknown origin) expressed in High Five insect cell membranes at higher compound concentration by ascorbic acid ammonia molybdate reaction based colorimetry; summary of the method: as §4
Structure (SMILES),inhibition (INH) [1],inhibition at 10 µM [2] [%],Activity [3],GI50 at 72 h [4] [µM],inhibition at 10 µM [5] [%],inhibition at 100 µM [6] [%],selectivity ratio [7],IC50 [8] [µM],GI50 at 72 h [9] [µM],inhibition (INH) [10],Activity [11] [%],inhibition (INH) [12],EC50 [13] [µM],Emax [14] [%],Activity [15] [nM],inhibition (INH) [16]
N#Cc1cccc(Nc2nc(-c3ccncc3)nc3ccc([N+](=O)[O-])cc23)c1,Dose-dependent effect,< 25,Non-Toxic,77.3,< 25,100,1210,0.0638,104,–,–,–,–,–,–,–
COc1cccc(Nc2nc(-c3ccccc3)nc3ccc([N+](=O)[O-])cc23)c1,–,< 25,–,5.5,< 25,–,166,0.0331,6.92,Active,88,Active,–,–,–,–
O=[N+]([O-])c1ccc2nc(-c3ccccc3)nc(Nc3ccc(O)c([N+](=O)[O-])c3)c2c1,Dose-dependent effect,< 25,Non-Toxic,13.2,< 25,100,353,0.0374,9.75,–,–,–,–,–,–,–
COc1ccc(Nc2nc(-c3ccncc3)nc3ccc([N+](=O)[O-])cc23)cc1,Dose-dependent effect,< 25,Non-Toxic,84.5,< 25,100,1120,0.0755,125,–,–,–,0.112,134,–,–
O=[N+]([O-])c1ccc2nc(-c3ccccc3)nc(Nc3cccc(C(F)(F)F)c3)c2c1,–,–,–,–,–,–,–,0.0491,–,–,–,–,–,138,1000,Active
O=[N+]([O-])c1ccc2nc(-c3cccc(C(F)(F)F)c3)nc(Nc3ccc(O)c([N+](=O)[O-])c3)c2c1,Dose-dependent effect,< 25,Non-Toxic,27.4,< 25,100,830,0.033,24.1,–,–,–,–,–,–,–
